Most compounds without a hit are left out; they make up all but 1.2% or so of the library.
RanGTP-Impb inh: inhibitors of RanGTP-importin-beta interaction, primary screen, biochemical, FRET, CFP-Ran, YFP-importin-beta, homogeneous; cell-free CFP-Ran/YFP-importin-beta FRET ratio; Ran GTPase (GTP-bound) - importin-beta complex; 300,000 tested, 1.1% active; inhibition, % (test concentration not listed); AID 2216, 2009;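 active = more than half of the replicate wells show a fall in the fluorescence ratio signal beyond about 16%, limit read from the data, passing the limit was not always enough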;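 also: 0% = DMSO wells and 100% = Ran loaded with GDP instead of GTP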
Runt-SMMHC FRET: inhibitors of RUNX1 Runt–CBFb-SMMHC binding, primary screen, biochemical, FRET, Cerulean-Runt, Venus-CBFb-SMMHC, uHTS | Cerulean-Runt/Venus-CBFb-SMMHC FRET ratio 530/480, 1 h | inhibition, % at 20 µM | 220,000 tested, 0.74% active;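 active = mean inhibition across duplicate retests at 20 µM reaching about 50%, limit read from the data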;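 also: 0% = DMSO wells and 100% = wells with excess untagged CBFb-SMMHC; inhibitors lower the FRET ratio by blocking Runt binding to CBFb-SMMHC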
Target sequence (Q01196 whole entry, looked up): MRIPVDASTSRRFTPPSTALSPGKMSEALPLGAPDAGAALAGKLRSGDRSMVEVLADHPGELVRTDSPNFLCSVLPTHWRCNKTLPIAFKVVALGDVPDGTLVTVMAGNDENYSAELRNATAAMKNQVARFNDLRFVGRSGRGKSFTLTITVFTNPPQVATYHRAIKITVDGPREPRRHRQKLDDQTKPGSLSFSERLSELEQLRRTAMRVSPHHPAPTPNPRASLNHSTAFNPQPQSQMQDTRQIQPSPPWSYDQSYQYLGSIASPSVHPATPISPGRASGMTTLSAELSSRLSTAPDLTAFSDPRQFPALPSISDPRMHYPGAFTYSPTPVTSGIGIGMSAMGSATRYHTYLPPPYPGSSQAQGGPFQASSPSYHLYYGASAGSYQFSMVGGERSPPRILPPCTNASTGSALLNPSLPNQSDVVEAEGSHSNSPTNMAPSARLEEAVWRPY
Target sequence (Q13951 whole entry, looked up): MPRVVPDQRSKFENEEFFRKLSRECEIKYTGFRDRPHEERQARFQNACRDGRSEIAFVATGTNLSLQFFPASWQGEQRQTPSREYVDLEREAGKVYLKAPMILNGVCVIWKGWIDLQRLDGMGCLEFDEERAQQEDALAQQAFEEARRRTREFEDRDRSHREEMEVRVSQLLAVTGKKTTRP
CaV13 FRET inh: Disruptors of the CACNA1D IQ motif to Ca2+-dependent inactivation inhibitor domain association, primary screening, Förster resonance energy transfer in intact living …. HEK cells, CFP/YFP FRET ICDI-IQ, plate reader, 10 min; percent FRET-ratio fall versus neutral wells. inhibition, % at 12.3 µM. 340,000 tested, 0.098% active. AID 743397;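 active = mean replicate inhibition of at least 30% and at least 1% of replicates passing that level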;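 also: 0% = median of the neutral control wells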
Runt-CBFb FRET: inhibitors of RUNX1 Runt–CBFb binding, primary screen, biochemical, FRET, Cerulean-Runt, Venus-CBFb, uHTS; Runt-related transcription factor 1 (Homo sapiens) + Core-binding factor subunit beta …; Cerulean-Runt/Venus-CBFb FRET ratio 530/480, 1 h; inhibition, % at 20 µM; 220,000 tested, 0.46% active; AID 1496, 2009;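 active = inhibition over about 50% at 20 µM in the single-dose screen, limit read from the data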;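 also: 0% = DMSO wells and 100% = excess unlabeled CBFb competitor control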
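Assay system: Cerulean-Runt domain / Medium: Tris 50 mM pH 7.5, KCl, K2SO4, 0.01% BSA / Timing: protein complex preformed 1 h, compound exposure 1 h, room temperature, dark / Measured by: FRET, excitation 422 nm, emission at 530 and 480 nm / Evaluation: loss of energy transfer signal / Control set: 5 µM unlabeled CBFb as full-inhibition high control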
An asterisk follows results filed as active.

Results for CC1(C)CC(=O)C2=C(C1)OC(N)=C(C#N)[C@@H]2c1ccccc1[N+](=O)[O-] ?
RanGTP-Impb inh: 49*; Runt-SMMHC FRET: 50; CaV13 FRET inh: 179*; Runt-CBFb FRET: 94*

What do the screens show for `CC(C)S(=O)(=O)C1=NSC2=NC(=O)/C(=C\c3ccc(-c4ccccc4)o3)C(=N)N21`?
RanGTP-Impb inh: inconclusive; Runt-SMMHC FRET: 82*; CaV13 FRET inh: -12; Runt-CBFb FRET: 14

How did COc1ccc(-c2cc3ccc(OCC(N)=O)cc3oc2=O)cc1OC do in these assays?
RanGTP-Impb inh: 3; CaV13 FRET inh: -6

What do the screens show for `CCCn1nc(NC(=O)c2ccco2)c2cc3ccccc3nc21`?
RanGTP-Impb inh: 46*; Runt-SMMHC FRET: 58; CaV13 FRET inh: -3; Runt-CBFb FRET: 15

How did CC1(C(=O)Nc2cccc3c2CCCC3)CCN1C(=O)C1(c2ccc(Cl)cc2)CC1 (centres undefined) do in these assays?
CaV13 FRET inh: -2

What do the screens show for `O=c1oc2c(CN3CCCCC3)c(O)ccc2cc1-c1nc2ccccc2[nH]1`?
Runt-SMMHC FRET: 57*; CaV13 FRET inh: 35*; Runt-CBFb FRET: 18

Results for CCC(=O)Nc1cccc(C2=NOC3(C2)C[C@@H](C(N)=O)N(C(=O)C(c2ccccc2)c2ccccc2)C3)c1 (some centres undefined) ?
RanGTP-Impb inh: 26*; Runt-SMMHC FRET: 0; CaV13 FRET inh: -9; Runt-CBFb FRET: -3

What do the screens show for `O=C(Nc1ccc(S(=O)(=O)Nc2nccs2)cc1)/C(=C/c1ccccc1Cl)NC(=O)c1ccccc1`?
RanGTP-Impb inh: 2; Runt-SMMHC FRET: -8; CaV13 FRET inh: -6; Runt-CBFb FRET: -5

Results for O=C(O)CN1C(=O)C2C3CC(C2C1=O)C1C(c2ccc(F)cc2)c2sc(=O)[nH]c2SC31 (centres undefined) ?
RanGTP-Impb inh: 79*; Runt-SMMHC FRET: 26; CaV13 FRET inh: -21; Runt-CBFb FRET: 33

What do the screens show for `O=C(N[C@H](C(=O)N1CCC[C@H]1C(=O)NCCc1ccccc1Cl)C1CCCCC1)c1ccccc1`?
CaV13 FRET inh: -4

Results for COc1cc(C(=S)N2CCCC2)ccc1O ?
RanGTP-Impb inh: 2; Runt-SMMHC FRET: 66*; CaV13 FRET inh: -8; Runt-CBFb FRET: 42

Results for O=S1(=O)Cc2cc3ccccc3cc2C1 ?
RanGTP-Impb inh: 0; Runt-SMMHC FRET: 1; CaV13 FRET inh: -4; Runt-CBFb FRET: 2

What do the screens show for `CCn1cnc2cc(NCc3ccc(Br)cc3)ccc21`?
RanGTP-Impb inh: inconclusive; CaV13 FRET inh: -5

Results for COc1ccc(NC(=O)COc2cccc(-n3cnnn3)c2)cc1 ?
RanGTP-Impb inh: -2; CaV13 FRET inh: -2

How did CNC(=O)c1cc2c(=O)n3cc(C)ccc3nc2n(C(C)C)c1=N do in these assays?
RanGTP-Impb inh: 181*; Runt-SMMHC FRET: 41; Runt-CBFb FRET: 11

How did CCN(CC)c1ccc2cc(S(=O)(=O)c3ccc(C)cc3)c(=O)oc2c1 do in these assays?
RanGTP-Impb inh: 137*; Runt-SMMHC FRET: 79*; CaV13 FRET inh: -3; Runt-CBFb FRET: 4

What do the screens show for `CCOc1ccc(NC(=O)CN(C)Cc2ccc3c(c2)OCO3)cc1S(=O)(=O)N1CCCC1`?
CaV13 FRET inh: -5

What do the screens show for `Cc1nnc(NC(=O)C2CCN(S(=O)(=O)c3ccc(F)c(F)c3)CC2)o1`?
CaV13 FRET inh: -5

How did N#Cc1c(NC(=O)c2ccccc2Cl)n(Cc2ccccc2)c2nc3ccccc3nc12 do in these assays?
Runt-SMMHC FRET: 111*; CaV13 FRET inh: 10; Runt-CBFb FRET: 49

How did Cc1ccc(Cl)cc1N(C(=O)c1csnn1)C(C(=O)NC1CCCC1)c1ccco1 (centres undefined) do in these assays?
RanGTP-Impb inh: 0; CaV13 FRET inh: -5

Results for O=C(CN1C(=O)/C(=C\c2cccc(Br)c2)Oc2ccccc21)NCC1CCCO1 (centres undefined) ?
RanGTP-Impb inh: 2; CaV13 FRET inh: -15

What do the screens show for `CC1(C)Cc2c(sc3nc(C4CC4)n(N)c(=O)c23)CO1`?
RanGTP-Impb inh: 2; Runt-SMMHC FRET: 1; CaV13 FRET inh: -5; Runt-CBFb FRET: 98*

What do the screens show for `N=c1c(C(=O)NCC2CCCO2)cc2c(=O)n3ccccc3nc2n1Cc1cccnc1` (centres undefined)?
RanGTP-Impb inh: 182*; Runt-SMMHC FRET: 57*; Runt-CBFb FRET: 18

How did COC(=O)C1CCN(c2cc(=O)n(Cc3ccc(F)cc3)c(=O)[nH]2)CC1 do in these assays?
RanGTP-Impb inh: 59*; Runt-SMMHC FRET: -3; CaV13 FRET inh: -7; Runt-CBFb FRET: -1

High-throughput results (PubChem)
